# Hits are enriched below; roughly 1.8% of the tested compounds scored in any of these assays.
# MsrA inhibitor: bovine MsrA inhibition. 360,000 tested, 0.75% active. inhibition, % at 15.5 µM. purified bovine MsrA, absorbance read-out;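 further: 0% = vehicle wells with enzyme and 100% = reference inhibitor wells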
# DAGLB inh: diacylglycerol lipase beta (human) inhibition | HEK293T DAGLB membrane lysate, EnzChek fluorogenic substrate | AID 504411 | inhibition, % at 5.17 µM | Q8NCG7 | 340,000 tested, 0.059% active; in the data active means inhibition above about 34%;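 further: 0% = enzyme with vehicle and 100% = wells lacking enzyme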
# Target sequence (Q8NCG7 whole entry, looked up): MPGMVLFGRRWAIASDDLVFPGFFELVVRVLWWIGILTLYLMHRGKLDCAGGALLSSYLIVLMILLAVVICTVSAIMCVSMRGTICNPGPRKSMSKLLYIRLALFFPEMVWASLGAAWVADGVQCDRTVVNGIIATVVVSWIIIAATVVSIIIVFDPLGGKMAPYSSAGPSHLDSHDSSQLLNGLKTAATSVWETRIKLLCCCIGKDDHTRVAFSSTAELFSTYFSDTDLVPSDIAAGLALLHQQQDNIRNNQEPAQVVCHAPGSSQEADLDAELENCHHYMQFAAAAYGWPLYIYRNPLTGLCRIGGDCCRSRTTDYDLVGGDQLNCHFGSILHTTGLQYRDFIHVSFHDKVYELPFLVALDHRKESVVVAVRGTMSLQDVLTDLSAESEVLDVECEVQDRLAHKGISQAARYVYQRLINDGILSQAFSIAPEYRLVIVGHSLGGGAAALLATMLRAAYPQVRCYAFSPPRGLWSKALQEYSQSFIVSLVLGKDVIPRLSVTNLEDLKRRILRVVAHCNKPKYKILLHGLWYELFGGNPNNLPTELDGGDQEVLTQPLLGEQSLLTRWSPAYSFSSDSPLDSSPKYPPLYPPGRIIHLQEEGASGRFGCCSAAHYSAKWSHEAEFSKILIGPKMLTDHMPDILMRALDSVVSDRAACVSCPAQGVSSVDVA
# MIN6 prolif: induces beta-cell replication in MIN6 cells; MIN6 cells proliferation, ATPlite luminescence, 48 h; cells starved in 0.2% serum; 100% = growth in 10% serum; proliferation, % at 10 µM; 330,000 tested, 0.29% active; AID 2380;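 active means compounds whose signal lies at least 3.5 SD above the mean of all wells on their plate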;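 further: 0% = DMSO-treated cells in low-serum medium and 100% = 10% serum control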
# SKN-1 block: inhibitors of C. elegans SKN-1. C. elegans VP596 Pgst-4::GFP/RFP ratio, acrylamide-induced, 24 h. inhibition, % at 21.8 µM. 360,000 tested, 0.49% active. AID 624304;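 active means interference check ratio from 0.5 to 1.5 plus GFP to RFP signal ratio inhibition reaching or exceeding a fixed threshold, cut at about 30% in these data, passing the limit was not always enough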
# MT1-MMP act inh: blocks activation of human MT1-MMP | P50281 | HT1080 RFP-PRO-GFP cells, GFP/RFP ratio fluorescence, overnight; percent of plate control window, DMSO zero | GFP/RFP ratio change, % at 20 µM | 360,000 tested, 0.061% active | AID 651647;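 active means GFP/RFP ratio change of at least 30% with cell ATP level not reduced by more than half and red fluorescence within 50% of control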
#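 Assay system – RFP-PRO-GFP reporter HT1080 cells · Compound dosing – single dose of 20 µM compound, 1% DMSO final · Incubation – overnight compound exposure at 37 °C · Measure – GFP/RFP fluorescence ratio · Benchmarks – DMSO wells and RFP-L50D-GFP cells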
# bovine MsrA act: bovine methionine sulfoxide reductase A activation; purified bovine MsrA, absorbance read-out; activation, % at 10.6 µM; 360,000 tested, 0.3% active; in the data active means activation above about 7.5%;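 further: 0% = vehicle and 100% = reference activator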
# MsrA inh confirm: bovine MsrA inhibition, confirmed; shares compounds with MsrA inhibitor; purified bovine MsrA, absorbance read-out; inhibition, % at 15.5 µM; 2,300 tested, 41% active;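 further: coupled to thioredoxin reductase with NADPH and selenocystamine and DMSO as substrate; 0% = vehicle only and 100% = full effect of reference inhibitor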
# Numbers without * were called inactive; / = not tested or not shown. Unless noted, no stated cut-off is given here; in the data, active means inhibition above about 4.5%; inactive means the rest.
SMILES,MsrA inhibitor,DAGLB inh,MIN6 prolif,SKN-1 block,MT1-MMP act inh,bovine MsrA act,MsrA inh confirm
O=C(/C=C\c1cccs1)c1c(O)ccc2ccc(=O)oc12,5.4*,2,-3,-14,-5,-7,6.3*
CCNC(=O)N1CCN(c2ccc(N3CCN(C(=O)NCC)[C@@H](C)C3)c(C)c2)[C@H](C)C1,2,/,/,/,/,/,/
Oc1ccccc1C1=Nc2ccccc2N=C(c2ccco2)C1,4.7*,-3,-1,-1,-3,-4,2
O=C(Nc1nc2ccccc2[nH]1)c1ccc(Br)o1,4.8*,0,-2,-2,3,-5,3
COc1ccc2cc(S(=O)(=O)c3ccccc3)c(=O)oc2c1,5.3*,-1,-1,7,-3,-5,4
COc1cc(OC)cc(C(=O)Nc2cccc3ccccc23)c1,-1,-2,0,8,-1,-4,/
N#CC1=C(N)Oc2ccc3ccccc3c2C1c1cccnc1 (stereo not drawn),6.6*,1,/,5,-5,-1,3
COc1ccc(/C=N/N2C(=N)SCC2=O)cc1,6.3*,-1,-1,7,-1,-3,4
N#C/C(=C(\O)c1ccco1)c1ccccn1,5.1*,1,0,2,0,-4,2
CCOC(=O)C(=CNc1ccc(S(N)(=O)=O)cc1)C(=O)OCC,4,2,2,3,2,-6,/
Cn1c(SCC(=O)c2ccc3c(c2)OCO3)nnc1C1COc2ccccc2O1 (stereo not drawn),2,-1,-5,19,5,-3,/
CCS(=O)(=O)c1nn2c(N)c(/C=C3/C=CC(=O)C(OC)=C3)c(=O)nc2s1,4.7*,1,0,9,-84,-1,3
N#Cc1c(NC2CCCCC2)nc(-c2ccco2)c2c1CCCC2,/,-2,-5,5,-6,-6,/
Oc1ccc(/C=N/Nc2cc(N3CCOCC3)nc(N3CCOCC3)n2)cc1,5.8*,2,-4,13,2,-15,5.7*
Cc1ccsc1/C=N\NC(=O)c1ccc2c(c1)OCO2,5.1*,1,-3,9,7,0,5.5*
O=C(NC(=S)NCCCN1CCOCC1)c1ccco1,5.8*,0,-1,2,-4,-2,3
CCn1c(C)nc2cc(C(=O)N/N=C/c3ccc(N4CCOCC4)cc3)ccc21,5.5*,0,-1,-5,3,-6,6.0*
Cc1ccc(Cl)cc1NC(=O)N(C)CCOC(=O)Nc1cccc(Cl)c1,1,/,/,/,/,/,/
CC(=O)N(C)c1ccc(N=Nc2ccc3ncccc3c2)cc1,5.3*,10,/,21,4,-3,4.9*
CN(C)c1ccc(/C=N/NC(=O)c2ccccc2)cc1,4.7*,0,3,-13,4,-6,4
COc1ccc(-c2nc(C)c(C(C)=O)n2O)cc1[N+](=O)[O-],4.8*,-1,-4,-3,4,-4,3
COc1ccc(-c2ccc(/C=N/NC(=O)Cc3nnc(N)s3)o2)cc1Cl,3,/,-3,15,0,-6,/
COC(=O)[C@]12C[C@H](CC(=O)NCc3ccc(C)o3)C(=O)N(CCC3=CCCCC3)C1=C[C@H](COCc1ccccc1)O[C@@H]2C,0,/,/,/,/,/,/
CCOC(=O)CSc1nc2sc3c(c2c(=O)n1-c1ccc(OC)cc1)CCN(C)C3,4,2,-2,5,-3,-5,/
COC(=O)/C=C1\OCc2cc(OC)c(OC)cc21,3,/,/,-5,3,/,/
SMILES,MsrA inhibitor,DAGLB inh,MIN6 prolif,SKN-1 block,MT1-MMP act inh,bovine MsrA act,MsrA inh confirm
CSc1ccc(/C=N/NC(=O)c2cccs2)cc1,3,/,0,0,4,-4,/
COc1cc(CCN=Cc2cccc(OC)c2O)c([N+](=O)[O-])cc1OC,1,/,/,/,/,/,/
CCCCNC(=O)CC(C(=O)N1CCc2ccccc21)n1ccnc1 (stereo not drawn),1,-1,-3,-34,/,-14,/
COc1ccc(/C=N/NC(=S)SC)cc1OC,6.2*,-1,-2,-12,-2,-4,4
COc1ccc(C(=O)/C=C/Nc2cccc(O)c2)cc1,2,0,-4,5,-64,-3,/
Cc1ccc(/C=N/NC(=O)c2ccccn2)s1,4.9*,0,-2,19,-1,-3,5.2*
COc1cc(C(=O)N(C)CC2CCN(CCc3cccc(C(F)(F)F)c3)CC2)ccc1C,0,0,-1,3,4,0,/
COc1cc(/C=N/NC(=S)Nc2cccc(C(=O)O)c2)ccc1O,5.1*,1,-1,10,0,-6,5.6*
Cc1nc2ccccc2c(=O)n1/N=C/c1cccs1,0,1,3,18,-3,-4,/
O=C(NCc1ccccc1)[C@H]1CCCN1,0,/,/,/,/,/,/
COCCN(C(=O)c1ccc(-c2ccc([N+](=O)[O-])cc2)o1)c1c(N)n(CC(C)C)c(=O)[nH]c1=O,4.7*,0,1,6,3,-4,4.6*
CCn1c(CNC(=O)c2ccccc2Br)nnc1SCC(=O)NC1=NCCS1,6.5*,-1,-4,3,2,-2,1
COc1ccc(/C=C(\NC(=O)c2ccccc2)C(=O)N/N=C/c2ccncc2)cc1,5.0*,0,-3,-5,2,-5,6.0*
COc1cccc(CNC(=O)[C@H]2CCCN2C(=O)[C@H]2CCCN2C(=O)c2ccc(F)c(F)c2)c1,0,/,/,/,/,/,/
Cc1cc(C)n2nc(C(F)(F)F)c(-c3ccccc3)c2n1,4.8*,-6,1,9,-2,-1,0
CCC(CC)CN1CCC(CN2C(=S)NC[C@@H]2Cc2ccccc2)CC1,-1,/,/,/,/,/,/
CCCCCN(C(=O)CCc1cn(CCCCC)c2ccccc12)c1ccc(N(C)c2ccccn2)cc1,0,/,/,/,/,/,/
CCn1c(COC(=O)CNC(=O)c2ccccc2F)nc2cc(S(=O)(=O)N(C)C)ccc21,-2,-1,-1,-7,2,-7,/
COc1cccc(C2=CC(c3cccc(OC)c3OC)n3nnnc3N2)c1 (stereo not drawn),14*,-4,-6,-5,-7,-8,9.3*
Cc1csc2ncc(C(=O)N3CCCc4ccccc43)c(=O)n12,4.7*,1,-1,-17,1,-3,3
Nc1c(C=C2C=CC(=O)C=C2)c(=O)nc2sc(CC(=O)N3CCCC3)nn12,4.7*,0,-1,20,3,-2,0
CC(=O)c1cccc(Nc2cc(C)nc3c(C)cc(C)cc23)c1,5.9*,2,-3,19,-2,-6,2
COc1ccccc1-c1cc(C(F)(F)F)nc(N2CCN(c3ccccc3)CC2)n1,1,-1,-5,12,2,-1,/
CCCCN(CCCC)CCCNC(=O)Cn1cc(C)c(=O)[nH]c1=O,0,/,/,/,/,/,/

# High-throughput results as filed in PubChem BioAssay.
